Reference: ChEMBL document CHEMBL4616665, “Synthesis and Identification of a Novel Lead Targeting Survivin Dimerization for Proteasome-Dependent Degradation” (J Med Chem, 2020)
One block for each compound: values may come before it. Active and inactive are the calls of the source. The rule behind the calls is not given here.

How the values were obtained:
[1] = Toxicity in NSG mouse xenografted in human PC3 cells assessed as effect on stomach weight at 100 mg/kg, po administered via gavage every other day for 10 times and measured post last dose; assay type: organism-based, PC-3; details: in vivo
Outline: (§1)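 PC-3 cells (3 × 10^6, in media) implanted in hind flanks of 6-week-old male NSG mice. Once tumors reached ~100 mm3, mice were randomized into two groups of 5. Vehicle (90% corn oil/10% DMSO) or 100 mg/kg was given by oral gavage every other day for ten doses. Body weight and tumor size were measured every 2 days. At sacrifice, tumors were excised for survivin Western blot and staining, and major organs were wet-weighed.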

Homo sapiens = species: Homo sapiens; assay: Inhibition of p53-large T antigen (unknown origin) dimerization assessed as reduction in SEAP reporter expression measured after 24 hrs by mammalian two hybrid assay
Outline: (§2)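 Mammalian two-hybrid assay in DU145 cells seeded at 1 × 10^5/well, cultured 24 h, then transfected with GAL4-DBD (pBIND) and VP16 (pACT) fusions plus pGSEAP reporter and a firefly luciferase plasmid. Survivin–survivin or p53–large T antigen pairs were used; vector served as control. Two days later, cells were treated for 24 h. SEAP was measured by chemiluminescence and normalized using luciferase for transfection efficiency.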

LNCaP C4-2 [2] = assay: Cytotoxicity against human C4-2 cells transfected with pcDNA3.1 assessed as reduction in cell viability measured after 72 hrs by methylene blue staining based assay; assay type: functional; details: LNCaP C4-2, 72 h
Outline: (§3)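 Methylene blue survival assay. Prostate cancer cells in RPMI with 10% FBS were seeded at 2000–3500 cells/well and exposed to a concentration series for 72 h. Cells were then methanol-fixed, stained with 1% methylene blue in 10 mM borate for 1 h, washed, and the dye dissolved in ethanol/0.1 M HCl (1:1). OD650nm was read. IC50 came from fitted dose–response curves; three independent experiments.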

PC-3 [3] = assay: Down regulation of CIAP2 expression in human PC3 cells by Western blot analysis; assay type: functional, cell-based
LNCaP C4-2 [4] = assay: Cytotoxicity against human C4-2 cells transfected with HA-tagged survivin assessed as reduction in cell viability measured after 72 hrs by methylene blue staining based assay; assay type: functional; details: LNCaP C4-2, 72 h
[5] = molecular target: Baculoviral IAP repeat-containing protein 5 (Homo sapiens) (UniProt O15392); assay: In vivo inhibition of survivin in NSG mouse xenografted in human PC3 cells assessed as reduction in survivin expression at 100 mg/kg, po administered via gavage every other day for 10 times and measured post last dose by immunofluorescence analysis; assay type: functional, organism-based; details: PC-3; outline: as §1
Chain of Baculoviral IAP repeat-containing protein 5 (Homo sapiens) (O15392 whole entry): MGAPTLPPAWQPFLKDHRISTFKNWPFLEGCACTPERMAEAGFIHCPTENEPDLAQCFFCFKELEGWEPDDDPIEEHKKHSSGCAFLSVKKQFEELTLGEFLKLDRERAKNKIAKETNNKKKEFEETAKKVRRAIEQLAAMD

PC-3 [6] = assay: Induction of apoptosis in human PC3 cells assessed as increase in cleavage of caspase-3 by Western blot analysis; assay type: functional, cell-based
Outline: (§4)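 C4-2 or PC-3 cells were treated at a range of concentrations, and cleaved caspase 3 was measured by Western blot. Quantification was from three independent experiments.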

PC-3 [7] = assay: Down regulation of XIAP expression in human PC3 cells by Western blot analysis; assay type: functional, cell-based
[8] = molecular target: Baculoviral IAP repeat-containing protein 5 (Homo sapiens) (UniProt O15392); assay: Inhibition of survivin homodimerization in human C4-2 cells assessed as increase in survivin degradation by measuring survivin half life at 10 uM incubated up to 6 hrs in presence of cycloheximide by Western blot analysis (reference value: 2.2 hrs); assay type: cell-based; details: LNCaP C4-2
Outline: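 C4-2 or PC-3 cells were pretreated with 10 μM cycloheximide for 1 h, then chased with or without 10 μM compound, or with DMSO, for 0–6 h. Remaining survivin was measured by Western blot with actin as loading control. Band densities were quantified from three independent experiments to derive half-life.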

LNCaP C4-2 [9] = assay: Down regulation of CIAP1 expression in human C4-2 cells by Western blot analysis; assay type: functional, cell-based
LNCaP C4-2 [10] = assay: Down regulation of CIAP2 expression in human C4-2 cells by Western blot analysis; assay type: functional, cell-based
[11] = Solubility of the compound in corn oil; assay type: physicochemical
LNCaP C4-2 [12] = assay: Down regulation of survivin expression in human C4-2 cells by Western blot analysis; assay type: functional, cell-based
PC-3 [13] = assay: Antitumor activity against human PC3 cells xenografted in NSG mouse assessed as reduction in tumor size at 100 mg/kg, po administered via gavage every other day for 10 times and measured post last dose; assay type: functional, organism-based; outline: as §1
PC-3 [14] = assay: Antitumor activity against human PC3 cells xenografted in NSG mouse assessed as change in tumor color at 100 mg/kg, po administered via gavage every other day for 10 times and measured post last dose; assay type: functional, organism-based; outline: as §1
[15] = Toxicity in NSG mouse xenografted in human PC3 cells assessed as effect on heart weight at 100 mg/kg, po administered via gavage every other day for 10 times and measured post last dose; assay type: organism-based, PC-3; details: in vivo; outline: as §1
PC-3 [16] = assay: Cytotoxicity against human PC3 cells assessed as reduction in cell viability measured after 72 hrs by methylene blue staining based assay; assay type: functional; details: PC-3, 72 h; outline: as §3
[17] = molecular target: Baculoviral IAP repeat-containing protein 5 (Homo sapiens) (UniProt O15392); assay: Inhibition of survivin homodimerization in human C4-2 cells assessed as increase in survivin degradation in presence of proteasome inhibitor bortezomib by Western blot analysis; assay type: cell-based; details: LNCaP C4-2
Outline: (§5)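 Cells were pretreated for 1 h with proteasome inhibitor MG132 or bortezomib before compound treatment. Survivin was then assessed by Western blot with actin loading control, quantified from three independent experiments.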

[18] = molecular target: Baculoviral IAP repeat-containing protein 5 (Homo sapiens) (UniProt O15392); assay: In vivo inhibition of survivin in NSG mouse xenografted in human PC3 cells assessed as reduction in survivin expression at 100 mg/kg, po administered via gavage every other day for 10 times and measured post last dose by Western blot analysis; assay type: functional, organism-based; details: PC-3; outline: as §1
PC-3 [19] = assay: Antitumor activity against human PC3 cells xenografted in NSG mouse assessed as suppression of tumor growth at 100 mg/kg, po administered via gavage every other day for 10 times and measured every 2 days during compound dosing; assay type: functional, organism-based; outline: as §1
LNCaP C4-2 [20] = assay: Cytotoxicity against human C4-2 cells assessed as reduction in cell viability measured after 72 hrs by methylene blue staining based assay; assay type: functional; details: LNCaP C4-2, 72 h; outline: as §3
[21] = molecular target: Baculoviral IAP repeat-containing protein 5 (Homo sapiens) (UniProt O15392); assay: Inhibition of survivin homodimerization in human PC3 cells assessed as increase in survivin degradation by measuring survivin half life at 10 uM incubated up to 6 hrs in presence of cycloheximide by Western blot analysis (reference value: 2.3 hrs); details: PC-3
LNCaP C4-2 [22] = assay: Induction of apoptosis in human C4-2 cells assessed as increase in cleavage of caspase-3 by Western blot analysis; assay type: functional, cell-based; outline: as §4
[23] = Toxicity in NSG mouse xenografted in human PC3 cells assessed as effect on body weight at 100 mg/kg, po administered via gavage every other day for 10 times and measured every 2 days during compound dosing; assay type: organism-based, PC-3; details: in vivo, 48 h; outline: as §1
PC-3 [24] = assay: Down regulation of CIAP1 expression in human PC3 cells by Western blot analysis; assay type: functional, cell-based
[25] = molecular target: Baculoviral IAP repeat-containing protein 5 (Homo sapiens) (UniProt O15392); assay: Inhibition of survivin homodimerization in human C4-2 cells assessed as increase in survivin degradation in presence of proteasome inhibitor MG132 by Western blot analysis; assay type: cell-based; details: LNCaP C4-2; outline: as §5
PC-3 [26] = assay: Induction of apoptosis in human PC3 cells at 3 uM measured after 48 hrs by Annexin V-FITC/propidium iodide staining based flow cytometry relative to control; assay type: functional
Outline: (§6)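 C4-2 or PC-3 cells were treated with 3 μM compound or DMSO for 48 h, harvested, washed, and stained with annexin V-FITC and propidium iodide. Apoptosis was analysed by flow cytometry with excitation at 488 […]; three independent experiments.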

[27] = Toxicity in NSG mouse xenografted in human PC3 cells assessed as effect on kidney weight at 100 mg/kg, po administered via gavage every other day for 10 times and measured post last dose; assay type: organism-based, PC-3; details: in vivo; outline: as §1
[28] = Toxicity in NSG mouse xenografted in human PC3 cells assessed as effect on liver weight at 100 mg/kg, po administered via gavage every other day for 10 times and measured post last dose; assay type: organism-based, PC-3; details: in vivo; outline: as §1
DU-145 = assay: Effect on basal SEAP reporter activity in human DU145 cells measured after 24 hrs by mammalian two hybrid assay; assay type: ADME, cell-based; details: du-145, 24 h; outline: as §2
[29] = Toxicity in NSG mouse xenografted in human PC3 cells assessed as effect on lung weight at 100 mg/kg, po administered via gavage every other day for 10 times and measured post last dose; assay type: organism-based, PC-3; details: in vivo; outline: as §1
LNCaP C4-2 [30] = assay: Down regulation of XIAP expression in human C4-2 cells by Western blot analysis; assay type: functional, cell-based
LNCaP C4-2 [31] = assay: Induction of apoptosis in human C4-2 cells at 3 uM measured after 48 hrs by Annexin V-FITC/propidium iodide staining based flow cytometry relative to control; assay type: functional; outline: as §6
PC-3 [32] = assay: Down regulation of survivin expression in human PC3 cells by Western blot analysis; assay type: functional, cell-based
PC-3 [33] = assay: Cytotoxicity against human PC3 cells assessed as reduction in cell viability by MTT assay; assay type: functional, cell-based

inhibition (Homo sapiens): inactive | solubility [11]: Soluble
Compound: Fc1ccc(Nc2nc3ccccc3nc2Nc2ccc(F)cc2)cc1
Activity [1]: Non-Toxic | IC50 (LNCaP C4-2 [2]): 2 µM | Activity (PC-3 [3]): inactive | IC50 (LNCaP C4-2 [4]): 7 µM | inhibition [5]: Active | Activity (PC-3 [6]): Dose-dependent effect | Activity (PC-3 [7]): inactive | T1/2 [8]: 50 min | Activity (LNCaP C4-2 [9]): inactive | Activity (LNCaP C4-2 [10]): inactive | Activity (LNCaP C4-2 [12]): Active | Activity (PC-3 [13]): Active | Activity (PC-3 [14]): Active | Activity [15]: Non-Toxic | IC50 (PC-3 [16]): 4.8 µM | inhibition [17]: inactive | inhibition [18]: Active | Activity (PC-3 [19]): Active | IC50 (LNCaP C4-2 [20]): 3.1 µM | T1/2 [21]: 25 min | Activity (LNCaP C4-2 [22]): Dose-dependent effect | Activity [23]: Non-Toxic | Activity (PC-3 [24]): inactive | inhibition [25]: inactive | Activity (PC-3 [26]): 39% | Activity [27]: Non-Toxic | Activity [28]: Non-Toxic | Activity (DU-145): Non-Toxic | Activity [29]: Non-Toxic | Activity (LNCaP C4-2 [30]): inactive | Activity (LNCaP C4-2 [31]): 48% | Activity (PC-3 [32]): Active

Compound: O=C(Nc1nc2ccccc2nc1Nc1ccc(F)cc1)c1ccccc1
IC50 (PC-3 [16]): 19.7 µM | IC50 (LNCaP C4-2 [20]): 12.7 µM

Compound: O=C(Nc1nc2ccccc2nc1Nc1ccc(F)cc1)c1ccc2c(c1)OCO2
IC50 (PC-3 [16]): 20.7 µM | IC50 (LNCaP C4-2 [20]): 14.3 µM

Compound: CCOC(=O)c1ccc(Nc2nc3nonc3nc2N/N=C/c2c[nH]nc2-c2ccccc2)cc1
IC50 (PC-3 [33]): 3.5 µM

Compound: Cc1cccc(Nc2nc3nonc3nc2N/N=C/c2cc3c(cc2[N+](=O)[O-])OCO3)c1C
IC50 (PC-3 [33]): 2.6 µM

Compound: Cc1cccc(Nc2nc3nonc3nc2N/N=C/c2ccc(-c3cccc(C(=O)O)c3)o2)c1C
IC50 (PC-3 [16]): 8.1 µM | IC50 (LNCaP C4-2 [20]): 9.1 µM

Compound: Cc1cccc(Nc2nc3nonc3nc2N/N=C/c2ccc(-c3ccc(Cl)c([N+](=O)[O-])c3)o2)c1C
IC50 (PC-3 [33]): 7.2 µM

Compound: Cc1ccc(-c2ccc(/C=N/Nc3nc4nonc4nc3Nc3ccc(Br)cc3)o2)cc1Cl
IC50 (PC-3 [33]): 3.3 µM

Compound: Cc1cccc(Nc2nc3ccccc3nc2Nc2cccc(C)c2C)c1C
IC50 (PC-3 [16]): 24.8 µM | IC50 (LNCaP C4-2 [20]): 17.6 µM

Compound: O=C1N=c2ccc(Nc3nc4nonc4nc3N/N=C/c3ccccc3OCc3ccc(Cl)cc3Cl)cc2=N1
IC50 (PC-3 [33]): 60.3 µM

Compound: CC(C)(C)c1ccc(Nc2nc3ccccc3nc2Nc2ccc(C(C)(C)C)cc2)cc1
IC50 (PC-3 [16]): 18.2 µM | IC50 (LNCaP C4-2 [20]): 18.6 µM
